Data: publication PMC3353655 (Journal of the American Chemical Society, 2012)

What was measured:
Sortase B (SrtB) = target: T1, Sortase B (SrtB) (Staphylococcus aureus, UniProt Q2FZE3); experiment: Fluorescence polarization binding of fluorescein-labeled lantipeptides to SrtB
T1 sequence (Q2FZE3 31-244 limits assumed): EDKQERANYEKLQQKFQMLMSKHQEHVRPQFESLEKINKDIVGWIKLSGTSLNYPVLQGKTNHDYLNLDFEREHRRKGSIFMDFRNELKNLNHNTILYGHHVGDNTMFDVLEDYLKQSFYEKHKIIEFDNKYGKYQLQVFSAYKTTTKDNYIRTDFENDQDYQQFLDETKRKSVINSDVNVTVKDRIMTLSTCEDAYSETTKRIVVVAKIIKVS
How it was run: (§1)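 Binding constants were measured by fluorescence polarization. Test compounds were synthetic lantipeptides labeled with 5-carboxyfluorescein, with a C-terminal polyethylene glycol tail added for solubility. Sortase B was run in the same format as Sortase A. Each data point is the average of at least three independent measurements.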

SrtA = experiment: Inhibition of SrtA catalyzed cleavage of a peptide substrate; assay type: biochemical, Staphylococcus aureus; details: peptide at a concentration of up to 1 mM; data not shown
How it was run: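 SrtA cleaved a peptide substrate; this reaction has a Km of 80 μM. The test compound was tested at concentrations up to 1 mM.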

Sortase A (SrtA) = target: T2, Sortase A (SrtA) (Staphylococcus aureus, UniProt Q2FV99); experiment: Fluorescence polarization binding of fluorescein-labeled lantipeptides to SrtA; details: SrtA binding compared with 2(2S,6R)
T2 sequence (Q2FV99 60-206 limits assumed): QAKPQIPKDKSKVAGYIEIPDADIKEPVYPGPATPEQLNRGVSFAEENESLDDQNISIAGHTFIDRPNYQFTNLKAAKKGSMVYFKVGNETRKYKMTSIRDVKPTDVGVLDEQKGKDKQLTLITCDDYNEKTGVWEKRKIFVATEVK
How it was run: as §1

SMILES | affinity to SrtB (in words) (Sortase B (SrtB); fluorescein-labeled peptide) | Kd (Sortase B (SrtB); read-out: Kd [μM], SrtB, SrtA was replaced by Sortase B (SrtB), 50 mM Tris HCl, 50 mM NaCl, 5 mM CaCl2, 1.2 mM TCEP, average of at least three independent measurements) [µM] | inhibition of SrtA catalyzed cleavage of a peptide substrate (SrtA) | fold weaker binder than 2(2S,6R) (Sortase A (SrtA)) [fold]
CC[C@H](C)[C@H](NC(=O)[C@H](CCCNC(=N)N)NC(=O)CNC(=O)[C@H](Cc1c[nH]c2ccccc12)NC(=O)[C@@H]1CSC[C@@H](NC(=O)[C@H](Cc2ccc(O)cc2)NC(=O)[C@H](Cc2c[nH]c3ccccc23)NC(=O)[C@H](CC(C)C)NC(=O)CNC(=O)[C@H](CCCNC(=N)N)NC(=O)c2ccc3c(c2)C(=O)OC32c3ccc(O)cc3Oc3cc(O)ccc32)C(=O)N[C@@H](CC(C)C)C(=O)N[C@@H](CO)C(=O)N1)C(=O)NCC(=O)N[C@@H](CCCNC(=N)N)C(=O)N[C@@H](CCCNC(=N)N)C(=O)NCCCOCCOCCOCCCNC(=O)CCC(=O)NCCCOCCOCCOCCCNC(=O)CCC(=O)NCCCOCCOCCOCCCNC(=O)CCC(=O)N[C@@H](C)C(=O)O [2(2S,6R)] | no detectable affinity | > 300 | unable to inhibit | –
CC[C@H](C)[C@H](NC(=O)[C@H](CCCNC(=N)N)NC(=O)CNC(=O)[C@H](Cc1c[nH]c2ccccc12)NC(=O)[C@@H]1CSC[C@@H](NC(=O)[C@H](Cc2ccc(O)cc2)NC(=O)[C@H](Cc2c[nH]c3ccccc23)NC(=O)[C@H](CC(C)C)NC(=O)CNC(=O)[C@H](CCCNC(=N)N)NC(=O)c2ccc3c(c2)C(=O)OC32c3ccc(O)cc3Oc3cc(O)ccc32)C(=O)N[C@@H](CC(C)C)C(=O)N[C@@H]([C@@H](C)O)C(=O)N1)C(=O)NCC(=O)N[C@@H](CCCNC(=N)N)C(=O)N[C@@H](CCCNC(=N)N)C(=O)NCCCOCCOCCOCCCNC(=O)CCC(=O)NCCCOCCOCCOCCCNC(=O)CCC(=O)NCCCOCCOCCOCCCNC(=O)CCC(=O)N[C@@H](C)C(=O)O [6(2S,6R)] | – | – | – | 10
